Measurements as given in ChEMBL document CHEMBL1138592, “Pyridopyrimidine based cannabinoid-1 receptor inverse agonists: Synthesis and biological evaluation” (Bioorg Med Chem Lett, 2009).

How the values were obtained:
Cannabinoid receptor 2 = Cannabinoid receptor 2 (Homo sapiens, UniProt P34972); assay: Binding affinity to human cannabinoid CB2R expressed in CHO cells; type: cell-based
Cannabinoid receptor 1 = Cannabinoid receptor 1 (Homo sapiens, UniProt P21554); assay: Inverse agonist activity at human cannabinoid CB1R expressed in CHO cells assessed as effect on cAMP accumulation; type: functional, cell-based
Chain of Cannabinoid receptor 1 (P21554 whole entry): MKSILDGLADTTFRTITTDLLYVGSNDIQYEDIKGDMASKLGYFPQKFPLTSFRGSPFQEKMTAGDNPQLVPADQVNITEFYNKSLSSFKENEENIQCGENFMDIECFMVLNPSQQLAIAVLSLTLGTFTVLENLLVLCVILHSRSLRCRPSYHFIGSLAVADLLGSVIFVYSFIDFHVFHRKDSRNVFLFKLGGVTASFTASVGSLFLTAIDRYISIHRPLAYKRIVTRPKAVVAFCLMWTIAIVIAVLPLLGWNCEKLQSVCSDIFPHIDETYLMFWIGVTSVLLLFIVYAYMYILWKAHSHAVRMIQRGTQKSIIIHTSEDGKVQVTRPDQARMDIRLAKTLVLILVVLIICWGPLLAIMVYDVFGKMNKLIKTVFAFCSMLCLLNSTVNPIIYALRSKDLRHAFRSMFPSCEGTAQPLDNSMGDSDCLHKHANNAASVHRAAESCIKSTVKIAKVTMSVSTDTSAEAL

Rattus norvegicus [1] = assay: Antiobesity activity in high fat diet-induced obese Sprague-Dawley rat model assessed as change in body weight at 3 mg/kg, po after 18 hrs of last dose relative to control; type: functional
Rattus norvegicus [2] = assay: Antiobesity activity in high fat diet-induced obese Sprague-Dawley rat model assessed as suppression of food intake at 3 mg/kg, po after 18 hrs of last dose relative to control; type: functional
[3] = Ratio of drug level in brain to plasma in rat after 0.25 hrs; type: ADME; conditions: brain and plasma
[4] = Half life in rat; type: ADME, organism-based; conditions: in vivo
Rattus norvegicus [5] = assay: Antiobesity activity in diet-induced obese Sprague-Dawley rat model assessed as suppression of overnight body weight change at 3 mg/kg, po administered 1 hr before dark cycle for 14 days measured after 18 hrs of last dose; type: functional
Rattus norvegicus [6] = assay: Antiobesity activity in diet-induced obese Sprague-Dawley rat model assessed as suppression of overnight food intake at 3 mg/kg, po administered 1 hr before dark cycle for 14 days measured after […] of last dose; type: functional
[7] = Bioavailability in rat; type: ADME, organism-based; conditions: in vivo
[8] = Half life in monkey; type: ADME, organism-based, Macaca mulatta; conditions: rhesus monkey, in vivo
Outline: (§1)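 Pharmacokinetic study in rhesus macaque. Reported parameters are bioavailability F (%), half-life T1/2 (h) and plasma clearance Clp (mL/min/kg).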

[9] = Plasma clearance in rat; type: ADME, organism-based
[10] = Bioavailability in monkey; type: ADME, organism-based, Macaca mulatta; conditions: rhesus monkey, in vivo; outline: as §1
[11] = Plasma clearance in monkey; type: ADME, organism-based, Macaca mulatta; conditions: rhesus monkey; outline: as §1
[12] = Plasma clearance in dog; type: ADME, organism-based, Canis lupus familiaris
[13] = Half life in dog; type: ADME, organism-based, Canis lupus familiaris; conditions: in vivo
[14] = Bioavailability in dog; type: ADME, organism-based, Canis lupus familiaris; conditions: in vivo
Rattus norvegicus [15] = assay: Antiobesity activity in high fat diet-induced obese Sprague-Dawley rat model assessed as suppression of food intake at 10 mg/kg, po after 18 hrs; type: functional
Rattus norvegicus [16] = assay: Antiobesity activity in high fat diet-induced obese Sprague-Dawley rat model assessed as change in overnight body weight at 10 mg/kg, po after 18 hrs; type: functional
[17] = Ratio of drug level in brain to plasma in rat after 4 hrs; type: ADME; conditions: brain and plasma

Chain of Cannabinoid receptor 2 (P34972 whole entry): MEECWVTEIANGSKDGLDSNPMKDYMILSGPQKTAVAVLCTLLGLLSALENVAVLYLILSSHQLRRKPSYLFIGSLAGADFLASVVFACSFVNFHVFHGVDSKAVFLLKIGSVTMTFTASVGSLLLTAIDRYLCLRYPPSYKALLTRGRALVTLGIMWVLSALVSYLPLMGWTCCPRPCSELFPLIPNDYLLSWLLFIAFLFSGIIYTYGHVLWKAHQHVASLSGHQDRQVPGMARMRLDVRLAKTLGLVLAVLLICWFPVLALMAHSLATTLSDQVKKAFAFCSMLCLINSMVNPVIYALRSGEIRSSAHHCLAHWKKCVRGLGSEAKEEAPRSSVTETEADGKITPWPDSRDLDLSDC

IC50 (Cannabinoid receptor 2) [µM]	IC50 (Cannabinoid receptor 1) [nM]	SMILES	also measured
5.8	–	CC(=O)c1ccc(-c2cc3c(nc2-c2ccccc2Cl)nc(C(C)(C)C)n2c(=O)[nH]nc32)cc1	–
12	150	CCN(CC)C(=O)c1nc(NC(C)C)c2cc(-c3ccc(Cl)cc3)c(-c3ccccc3Cl)nc2n1	–
–	–	CC(=O)Nc1c(C(C)=O)c(=O)n(C)c2nc(-c3ccc(Cl)cc3Cl)c(-c3ccc(Cl)cc3)cc12 [NAPHTHYRIDINONE]	Activity (Rattus norvegicus [1]): -4 g; Activity (Rattus norvegicus [2]): 68%; Kp at 0.25 h [3]: 0.9; half-life [4]: > 480 min
–	–	C[C@H](NC(=O)C(C)(C)Oc1ccc(C(F)(F)F)cn1)[C@@H](Cc1ccc(Cl)cc1)c1cccc(C#N)c1 [TARANABANT]	Activity (Rattus norvegicus [5]): -10 g; Activity (Rattus norvegicus [6]): 49%
18	100	CC(C)(C)c1nc2nc(-c3ccccc3Cl)c(-c3cnccc3C#N)cc2c2n[nH]c(=O)n12	–
0.77	28	CN(C)c1ccc(-c2cc3c(nc2-c2ccccc2Cl)nc(C(C)(C)C)n2c(=O)[nH]nc32)cc1	–
> 2	59	O=c1[nH]c(-c2ccc(Cl)cc2)nc2nc(-c3ccccc3Cl)c(-c3ccc(Cl)cc3)cc12	–
8.4	7.5	COc1nc(C(C)(C)C)nc2nc(-c3ccccc3Cl)c(-c3ccc(Cl)cc3)cc12	–
7.3	130	CC(C)c1nc2nc(-c3ccccc3Cl)c(-c3ccc(Cl)cc3)cc2c(=O)[nH]1	–
–	–	N#Cc1cc(-c2ccc(Cl)cc2)c(-c2ccc(Cl)cc2Cl)nc1Oc1ccc(F)c(F)c1	Activity (Rattus norvegicus [15]): 48%; Activity (Rattus norvegicus [16]): -8 g
> 2	16	Nc1nc(-c2ccc(Cl)cc2)nc2nc(-c3ccccc3Cl)c(-c3ccc(Cl)cc3)cc12	–
9.83	0.63	CC(C)(C)c1nc(-c2ccc(F)cc2)c2cc(-c3ccc(Cl)cc3)c(-c3ccccc3Cl)nc2n1	–
9.8	82	CC(C)c1nc2nc(-c3ccccc3Cl)c(-c3ccc(Cl)cc3)cc2c(=O)n1Cc1ncon1	–
> 2	190	CC(C)c1nc(N)c2cc(-c3ccc(Cl)cc3)c(-c3ccccc3Cl)nc2n1	–
5.2	–	CC(C)(C)c1nc(N)c2cc(-c3ccc(Cl)cc3)c(-c3ccc(Cl)cc3Cl)nc2n1	–
4.9	40	CC(C)(C)c1nc(N)c2cc(-c3ccc(Cl)cc3)c(-c3ccccc3Cl)nc2n1	–
2.7	34	CC(C)(C)c1nc2nc(-c3ccccc3Cl)c(-c3cccc(Cl)c3)cc2c2n[nH]c(=O)n12	–
0.891	3	COc1ccc(-c2cc3c(nc2-c2ccccc2Cl)nc(C(C)(C)C)n2c(=O)[nH]nc32)cc1	–
9.2	1.1	CC(C)(C)c1nc2nc(-c3ccccc3Cl)c(-c3ccc(C(F)(F)F)cc3)cc2c2n[nH]c(=O)n12	–
6.3	1.1	CC(C)c1nc(OCc2ncon2)c2cc(-c3ccc(Cl)cc3)c(-c3ccccc3Cl)nc2n1	–
19	–	CC(C)(C)c1nc2nc(-c3ccc(C#N)cc3Cl)c(-c3ccc(Cl)cc3)cc2c2n[nH]c(=O)n12	–
> 2	2500	Cc1nc(O)c2cc(-c3ccc(Cl)cc3)c(-c3ccccc3Cl)nc2n1	–
> 2	4.1	CC(C)Nc1nc(C(C)(C)C)nc2nc(-c3ccccc3Cl)c(-c3ccc(Cl)cc3)cc12	–
1.1	1500	Cc1nc(N)c2cc(-c3ccc(Cl)cc3)c(-c3ccccc3Cl)nc2n1	–
1.8	1.9	CC(C)(C)c1nc(N2CCNCC2)c2cc(-c3ccc(Cl)cc3)c(-c3ccccc3Cl)nc2n1	–
1.8	8.5	CN(C)c1nc(C(C)(C)C)nc2nc(-c3ccccc3Cl)c(-c3ccc(Cl)cc3)cc12	–
3.4	8	CC(C)(C)c1nc2nc(-c3ccccc3Cl)c(-c3ccc(Cl)cc3)cc2c2nncn12	–
> 2	2.7	CC(C)(C)Nc1nc(C(C)(C)C)nc2nc(-c3ccccc3Cl)c(-c3ccc(Cl)cc3)cc12	–
2.7	2.2	CCN(CC)c1nc(C(C)(C)C)nc2nc(-c3ccccc3Cl)c(-c3ccc(Cl)cc3)cc12	–
8.6	7.4	CC(C)(C)c1nc2nc(-c3ccccc3Cl)c(-c3ccc(Cl)cc3)cc2c(=O)[nH]1	–

SMILES	IC50 (Cannabinoid receptor 2) [µM]	IC50 (Cannabinoid receptor 1) [nM]	also measured
CC(C)(C)c1nc2nc(-c3ccccc3C#N)c(-c3ccc(Cl)cc3)cc2c2n[nH]c(=O)n12	2.4	3.2	Activity (Rattus norvegicus [1]): -2 g; Activity (Rattus norvegicus [2]): 25%
CC(C)(C)c1nc2nc(-c3ccccc3Cl)c(-c3ccc(C#N)cc3)cc2c2n[nH]c(=O)n12	18	5.9	bioavailability [7]: 53%; half-life [8]: 594 min; Activity (Rattus norvegicus [1]): -5 g; clearance [9]: 4 mL/min/kg; Activity (Rattus norvegicus [2]): 36%; bioavailability [10]: 9.7%; clearance [11]: 5.3 mL/min/kg; clearance [12]: 24 mL/min/kg; half-life [4]: 210 min; half-life [13]: 444 min; bioavailability [14]: 2.1%
CC(C)(C)c1nc(NCC(F)(F)CO)c2cc(-c3ccc(Cl)cc3)c(-c3ccccc3Cl)nc2n1	> 2	9.5	Activity (Rattus norvegicus [1]): -4 g; Activity (Rattus norvegicus [2]): 39%
CC(C)(C)c1nc2nc(-c3ccccc3Cl)c(-c3ccc(Cl)cc3)cc2c2n[nH]c(=O)n12	3.8	1.9	bioavailability [7]: 33%; Activity (Rattus norvegicus [1]): -9 g; clearance [9]: 12 mL/min/kg; Activity (Rattus norvegicus [2]): 50%; Kp at 0.25 h [3]: 0.14; Kp at 4 h [17]: 0.59; half-life [4]: 336 min
CC(C)(C)c1nc2nc(-c3ccc(Cl)cc3Cl)c(-c3ccc(Cl)cc3)cc2c(=O)[nH]1	5.5	6	Activity (Rattus norvegicus [1]): 1 g; Activity (Rattus norvegicus [2]): 21%
